Data set [1] in a line: folding enthalpy; higher = less favourable; fluorescence melt of hairpins on a sequencing array, two-state fit. The note with it: sodium 0.088 M. Summed up:
(§1)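 Folding enthalpy and melting temperature come from bootstrapped two-state fits to Cy3 fluorescence of library hairpins carrying annealed Cy3 and quencher oligos on a sequenced MiSeq flow cell. Imaging was done in 50 mM Na-HEPES pH 8.0, 25 mM NaCl, stepping by 2.5 °C up to 60 °C, and signals were normalised to pre-quench Cy3 and to control constructs. Results of four replicates were combined by inverse variance, and fitted temperatures were raised by 9.35 °C to match UV melts.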

A short description of data set [2]: melting temperature; fluorescence melt of hairpins on a sequencing array, two-state fit, raised by 9.35 °C to match UV melts. The conditions noted are these: sodium 0.088 M. Summed up:
as §1

With GTGTAGACGAAAGTCCAC (((..(((....)))))), the folding enthalpy in data set [1] was -20.6 kcal/mol. Besides, in data set [2], the Tm turned out to be 42.8 °C.
The matching figures for GTGTAGGGAAACCTACAC (((((((....))))))): -41.1 kcal/mol and 61.5 °C.
For the sequence GTGTAGGGAAACTTACAC (((((.(....).))))), the folding enthalpy in data set [1] is -21.3 kcal/mol. In addition, the Tm in data set [2] was found to be 42 °C.
Turning to GTGTATACGAAAGTACAC (((..(((....)))))), in data set [1], the folding enthalpy was -23.2 kcal/mol. Moreover, the Tm in data set [2] was found to be 41.1 °C.
For GTGTATCCGAAAGGACAC (((..(((....)))))), in that order: -21.6 kcal/mol and 42.2 °C.
For GTGTATCGAAAGATGCAC (((.(((....))).))), the folding enthalpy in data set [1] is -41.9 kcal/mol. In addition, the Tm in data set [2] was 53.6 °C.
The matching figures for GTGTCAGGAAACCAACAC ((((..(....)..)))): -13.5 kcal/mol and 28 °C.
The matching figures for GTGTCCGAAAGGAGACAC ((((((....)))..))): -21.7 kcal/mol and 50.7 °C.
GTGTCCGAAAGGATCCAC ((((((....)))..))): the folding enthalpy in data set [1] was -10.4 kcal/mol. For the same sequence, in data set [2], the Tm was determined as 32.7 °C.
Turning to GTGTCCGGAAACGGGTAC ((..(((....)))..)), the folding enthalpy in data set [1] was -20 kcal/mol. Further, the Tm in data set [2] was 42.4 °C.
The matching figures for GTGTCGAAAGACAC (((((....))))): -25.7 kcal/mol and 68 °C.
For GTGTCGCGAAAGCGCCAC (((.(((....))).))), in that order: -25.7 kcal/mol and 57.7 °C.
Turning to GTGTCGGGAAACTGACGC (.(((.(....).))).), in data set [1], the folding enthalpy is -24.5 kcal/mol. For the same sequence, the Tm in data set [2] came to 45.5 °C.
GTGTCTACGAAAGTACAC (((..(((....)))))): the folding enthalpy in data set [1] was -13.2 kcal/mol. In data set [2], the Tm was determined as 38.5 °C.
Regarding GTGTCTGGAAACAGACGC (.(((((....))))).), in data set [1], the folding enthalpy was -33.4 kcal/mol. Moreover, in data set [2], the Tm was found to be 54.7 °C.
On to GTGTCTGGAAACAGGCAC (((.(((....))).))), for which, in data set [1], the folding enthalpy was -33.4 kcal/mol. Also, in data set [2], the Tm turned out to be 54.5 °C.
The matching figures for GTGTGACGAAAGTCTCAC (((.(((....))).))): -31.9 kcal/mol and 55.9 °C.
The matching figures for GTGTGAGGAAACTTACAC ((((.((....)).)))): -37.6 kcal/mol and 43.9 °C.
As for GTGTGCCGAAAGGCCCAC (((.(((....))).))), the folding enthalpy in data set [1] is -25.3 kcal/mol. Also, in data set [2], the Tm turned out to be 53.1 °C.
On to GTGTGCCGAAAGGCTCAC (((.(((....))).))), for which, in data set [1], the folding enthalpy was -31.5 kcal/mol. Further, in data set [2], the Tm came out at 61.2 °C.
For GTGTGCGAAAGCAAGCAC ((((((....)))..))), the folding enthalpy in data set [1] is -18.9 kcal/mol. Moreover, the Tm in data set [2] was 43.5 °C.
Regarding GTGTGCGAAAGCACCCAC ((((((....)))..))), in data set [1], the folding enthalpy is -8.11 kcal/mol. In addition, the Tm in data set [2] turned out to be 39.3 °C.
For GTGTGCGGAAACGTGCAC (((..((....))..))), in that order: -38.2 kcal/mol and 52.9 °C.
The matching figures for GTGTGGCGAAAGCCTCAC (((.(((....))).))): -29.7 kcal/mol and 58.9 °C.
For GTGTGTGGAAACACATAC ((.((((....)))).)), the folding enthalpy in data set [1] was -20.3 kcal/mol. Further, the Tm in data set [2] was found to be 50 °C.
For the sequence GTGTGTGGAAACACGCAC (((.(((....))).))), the folding enthalpy in data set [1] was -40 kcal/mol. Also, the Tm in data set [2] is 58.7 °C.
In the case of GTGTGTGGAAACGCACAC (((((.(....).))))), the folding enthalpy in data set [1] is -36.2 kcal/mol. The Tm in data set [2] was 56.5 °C.
Take GTGTTACGAAAGTAGCAC (((.(((....))).))): the folding enthalpy in data set [1] is -35.7 kcal/mol. In addition, in data set [2], the Tm turned out to be 53.9 °C.
Consider GTGTTAGGAAACTGACAC ((((.((....)).)))), for which the folding enthalpy in data set [1] was -33.8 kcal/mol. In data set [2], the Tm came to 46.1 °C.
For GTGTTCCGAAAGGACAC (((.(((....)))))), in that order: -32.8 kcal/mol and 53.8 °C.
GTGTTCGAAAGAAACCAC ((((((....)))..))): the folding enthalpy in data set [1] was -10.4 kcal/mol. Further, the Tm in data set [2] was 27.4 °C.
For GTGTTCGAAAGAAAGCAC ((((((....)))..))), in that order: -12.8 kcal/mol and 27.5 °C.
The matching figures for GTGTTCGAAAGAAGGCAC ((((((....)))..))): -22 kcal/mol and 28.6 °C.
For GTGTTCGCGAAAGCGCAC (((..(((....)))))), in that order: -18.1 kcal/mol and 45.2 °C.
Consider GTGTTCGGAAACGAGCAC (((.(((....))).))), for which the folding enthalpy in data set [1] was -40.4 kcal/mol. In addition, the Tm in data set [2] amounted to 53.8 °C.
For GTGTTCGGAAACGAGTAC ((..(((....)))..)), in that order: -18.9 kcal/mol and 31.2 °C.
For GTGTTGACGAAAGTCCAC (((..(((....)))))), in that order: -19.6 kcal/mol and 41.6 °C.
For GTGTTGGGAAACCAATGC (..((((....))))..), the folding enthalpy in data set [1] was -25.2 kcal/mol. Moreover, the Tm in data set [2] worked out at 38 °C.
Take GTGTTGTCGAAAGACCAC (((..(((....)))))): the folding enthalpy in data set [1] is -21.6 kcal/mol. Further, the Tm in data set [2] came to 42.4 °C.
Take GTGTTTCGAAAGAAGCAC (((.(((....))).))): the folding enthalpy in data set [1] is -38.1 kcal/mol. For the same sequence, in data set [2], the Tm was 51 °C.
Take GTGTTTGGAAACGAACAC (((((.(....).))))): the folding enthalpy in data set [1] was -35.8 kcal/mol. Further, the Tm in data set [2] was 49.5 °C.
For GTTAAACGAAAGTTAAAC (((.(((....))).))), in that order: -17.7 kcal/mol and 34.2 °C.
The matching figures for GTTAAAGGAAACTTTAAC (((((((....))))))): -34.6 kcal/mol and 46.6 °C.
As to GTTAAGACGAAAGTCAAC (((..(((....)))))), the folding enthalpy in data set [1] was -11.8 kcal/mol. The Tm in data set [2] amounted to 30.1 °C.
For the sequence GTTAATCGAAAGATAAAC (((.(((....))).))), in data set [1], the folding enthalpy was -20.7 kcal/mol. Besides, the Tm in data set [2] worked out at 31.6 °C.
The matching figures for GTTAATGGAAACATTAGC (.(((((....))))).): -20.7 kcal/mol and 34.8 °C.
With GTTACCCGAAAGGGCAAC (((.(((....))).))), the folding enthalpy in data set [1] was -24.4 kcal/mol. For the same sequence, in data set [2], the Tm was determined as 47.3 °C.
For the sequence GTTACCCGAAAGGGGAAC (((.(((....))).))), the folding enthalpy in data set [1] was -32.2 kcal/mol. In data set [2], the Tm turned out to be 61.5 °C.
The matching figures for GTTACCGAAAGGTATAAC ((((((....)))..))): -11.7 kcal/mol and 31.1 °C.
The matching figures for GTTACCGAAAGGTGCAAC ((((((....)))..))): -8.88 kcal/mol and 27.3 °C.
For GTTACCGGAAACGATAAC ((((.((....)).)))), in that order: -26.6 kcal/mol and 36.1 °C.
Consider GTTACCGGAAACGGCAAC (((.(((....))).))), for which the folding enthalpy in data set [1] is -24.6 kcal/mol. Also, the Tm in data set [2] was 44 °C.
On to GTTACCGGAAACGGTAGC (.(((((....))))).), for which the folding enthalpy in data set [1] was -18.9 kcal/mol. The Tm in data set [2] amounted to 50.4 °C.
The matching figures for GTTACGCGAAAGCGCAAC (((.(((....))).))): -19.4 kcal/mol and 49.3 °C.
The matching figures for GTTACGGGAAACCATAAC ((((.((....)).)))): -15.6 kcal/mol and 30 °C.
With GTTACTCGAAAGAGCAAC (((.(((....))).))), the folding enthalpy in data set [1] was -27.5 kcal/mol. Besides, the Tm in data set [2] came to 43.3 °C.
The matching figures for GTTACTGGAAACAGCAAC (((.(((....))).))): -28 kcal/mol and 36 °C.
GTTAGACGAAAGTCAAAC (((.(((....))).))): the folding enthalpy in data set [1] was -18.6 kcal/mol. Further, the Tm in data set [2] was found to be 43.6 °C.
In the case of GTTAGACGAAAGTCAAC (((.(((....)))))), the folding enthalpy in data set [1] is -13.4 kcal/mol. Besides, the Tm in data set [2] is 43 °C.
As for GTTAGAGGAAACCCTAAC (((((.(....).))))), the folding enthalpy in data set [1] was -17.9 kcal/mol. Besides, the Tm in data set [2] came out at 31.9 °C.
Regarding GTTAGCCGAAAGGCAAAC (((.(((....))).))), the folding enthalpy in data set [1] is -18.1 kcal/mol. In addition, in data set [2], the Tm was 48.6 °C.
For GTTAGCGAAAGCTCGAAC ((((((....)))..))), in that order: -7.85 kcal/mol and 22.9 °C.
For GTTAGCGCGAAAGCGAAC (((..(((....)))))), the folding enthalpy in data set [1] was -6.83 kcal/mol. The Tm in data set [2] was 27.7 °C.
GTTAGCGGAAACGCTAGC (.(((((....))))).): in data set [1], the folding enthalpy was -16.1 kcal/mol. In data set [2], the Tm was 49.3 °C.
The matching figures for GTTAGCGGAAACGTTGAC ((.(.((....)).).)): -14.7 kcal/mol and 30 °C.
GTTAGGCGAAAGCCGAAC (((.(((....))).))): the folding enthalpy in data set [1] was -19.6 kcal/mol. The Tm in data set [2] turned out to be 55.9 °C.
For GTTAGGGGAAACCCCAAC (((.(((....))).))), in that order: -19 kcal/mol and 37.4 °C.
Turning to GTTAGGGGAAACCCTAGC (.(((((....))))).), the folding enthalpy in data set [1] was -21.5 kcal/mol. Also, in data set [2], the Tm was 40.7 °C.
For GTTAGTCGAAAGACCAAC (((.(((....))).))), in that order: -19.1 kcal/mol and 37 °C.
Regarding GTTAGTGGAAACACCAAC (((.(((....))).))), in data set [1], the folding enthalpy is -13.3 kcal/mol. Besides, the Tm in data set [2] was 29.3 °C.
For GTTATAGAAATATAAC ((((((....)))))), in that order: -17.1 kcal/mol and 33.6 °C.
For GTTATAGGAAACTATGAC ((.((((....)))).)), in that order: -23 kcal/mol and 33 °C.
On to GTTATCCGAAAGGAAAAC (((.(((....))).))), for which, in data set [1], the folding enthalpy was -25.2 kcal/mol. In data set [2], the Tm was 40.8 °C.

The values are drawn from the array DNA melting data of Ke et al. (doi:10.1101/2024.01.08.574731).
